Among the data in ChEMBL document CHEMBL1150360, “Design, synthesis, and QSAR studies of novel lysine derives as amino-peptidase N/CD13 inhibitors” (Bioorg Med Chem, 2008) are IC50 and pIC50 values, retold here.

The target in experiment [1] is 72 kDa type IV collagenase (Homo sapiens, UniProt P08253). As to the kind of experiment: Inhibition of MMP2. The gist of the method: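 Gelatinase A enzyme, synthetic substrate and inhibitor dissolved together in 50 mmol/L sodium borate, pH 8.5, and incubated 30 min at 37 °C. 0.03% TNBS then added and incubated a further 20 min. Absorbance read at 450 nm.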
The nature of experiment [2]: Inhibition of aminopeptidase N. The method, boiled down: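 Porcine kidney microsomal aminopeptidase, 4 µg/mL final, preincubated 30 min at room temperature with inhibitor. Inhibitor solutions made in assay buffer and adjusted to pH 7.5. Substrate L-Leu-p-nitroanilide in 50 mM PBS, pH 7.2, at 37 °C; hydrolysis followed as absorbance change at 405 nm. IC50 determined.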

As usually defined, the IC50 is the midpoint of a concentration-inhibition curve. A lower IC50 goes with greater potency in that assay. What is called pIC50 is the IC50 on a negative log10 scale, so that one unit is a factor of ten. A higher pIC50 goes with a small IC50.

Chain of 72 kDa type IV collagenase (P08253 whole entry): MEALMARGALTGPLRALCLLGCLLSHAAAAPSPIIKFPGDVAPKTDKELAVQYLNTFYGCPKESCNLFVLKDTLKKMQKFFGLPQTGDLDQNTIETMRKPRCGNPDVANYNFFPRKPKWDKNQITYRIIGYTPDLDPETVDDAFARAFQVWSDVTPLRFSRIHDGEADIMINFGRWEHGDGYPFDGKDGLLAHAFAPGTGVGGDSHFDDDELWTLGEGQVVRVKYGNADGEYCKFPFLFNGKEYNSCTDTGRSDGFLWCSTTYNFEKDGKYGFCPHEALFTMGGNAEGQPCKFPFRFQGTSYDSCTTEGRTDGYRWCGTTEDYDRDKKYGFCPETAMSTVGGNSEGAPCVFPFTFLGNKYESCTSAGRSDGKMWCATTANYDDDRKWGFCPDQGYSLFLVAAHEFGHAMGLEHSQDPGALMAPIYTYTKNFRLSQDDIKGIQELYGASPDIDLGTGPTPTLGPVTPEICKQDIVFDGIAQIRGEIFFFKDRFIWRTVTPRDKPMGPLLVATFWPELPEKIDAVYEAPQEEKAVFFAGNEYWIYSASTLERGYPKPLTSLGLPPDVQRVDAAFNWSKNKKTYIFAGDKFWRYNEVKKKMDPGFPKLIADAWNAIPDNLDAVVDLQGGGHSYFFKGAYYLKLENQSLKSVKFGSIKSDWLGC

In experiment [1], `O=C(NCCCC[C@H](NC(=O)c1cccc([N+](=O)[O-])c1)C(=O)O)OCc1ccccc1` had an IC50 of 7.48 µM. In experiment [2], this molecule gave an IC50 of 111 µM and a pIC50 of 3.96.

The molecule `O=C(NCCCC[C@H](NC(=O)c1ccc(Br)cc1)C(=O)O)OCc1ccccc1` came in with an IC50 in experiment [1] of 13.1 µM. Besides, in experiment [2], it took 188 µM to reach half-maximal inhibition (IC50) and the pIC50 was determined as 3.73.

In experiment [1], `O=C(NCCCC[C@H](NC(=O)c1cccs1)C(=O)NO)OCc1ccccc1` had an IC50 of 12.6 µM. In experiment [2], this molecule had an IC50 of 159 µM and a pIC50 of 3.8.

As to `O=C(/C=C/c1ccccc1)N[C@@H](CCCCNC(=O)OCc1ccccc1)C(=O)NO`, in experiment [1], the IC50 amounted to 3.54 µM. In experiment [2], this molecule yielded an IC50 of 570 µM and a pIC50 of 3.24.

As to `O=C(NCCCC[C@H](NC(=O)c1ccc(Cl)cc1Cl)C(=O)NO)OCc1ccccc1`, the IC50 was found to be 170 µM in experiment [1] and 13.2 µM in experiment [2]. Moreover, the pIC50 in experiment [2] is listed as 4.88.

`O=C(/C=C/c1ccccc1)N[C@@H](CCCCNC(=O)OCc1ccccc1)C(=O)O` registered an IC50 in experiment [1] of 50.5 µM. For the same molecule, in experiment [2], the IC50 came out at 215 µM and the pIC50 is on record as 3.67.

The molecule `O=C(NCCCC[C@H](NC(=O)c1ccc([N+](=O)[O-])cc1)C(=O)O)OCc1ccccc1` had an IC50 in experiment [1] of 19.2 µM. Further, in experiment [2], 202 µM corresponded to half-maximal inhibition (IC50) and the negative logarithm of the IC50 (pIC50) came to 3.69.

In turn, `O=C(NCCCC[C@H](NC(=O)c1ccco1)C(=O)O)OCc1ccccc1` came in with a half-maximal inhibitory concentration (IC50) in experiment [1] of 8.49 µM. In addition, in experiment [2], half-maximal inhibition (IC50) was put at 1120 µM and the pIC50 turned out to be 2.95.

In experiment [1], `O=C(NCCCC[C@H](NC(=O)c1ccncc1)C(=O)NO)OCc1ccccc1` displayed an IC50 of 25.5 µM. In experiment [2], this molecule registered an IC50 of 91.2 µM and a pIC50 of 4.04.

With `O=C(NCCCC[C@H](NC(=O)c1ccco1)C(=O)NO)OCc1ccccc1`, the IC50 in experiment [1] was 8.08 µM; in experiment [2], 159 µM. In experiment [2], the negative-log IC50 (pIC50) amounted to 3.8.

For `O=C(NCCCC[C@H](NC(=O)c1cccc([N+](=O)[O-])c1)C(=O)NO)OCc1ccccc1`, 11.7 µM corresponded to half-maximal inhibition in experiment [1] (IC50). Further, in experiment [2], the IC50 came out at 95.8 µM and the pIC50 is reported as 4.02.

For `O=C(NCCCC[C@H](NC(=O)c1ccc([N+](=O)[O-])cc1)C(=O)NO)OCc1ccccc1`, inhibition in experiment [1] was half-maximal at 32 µM (IC50). In experiment [2], this molecule returned an IC50 of 108 µM and a pIC50 of 3.97.

`O=C(NCCCC[C@H](NC(=O)c1cnccn1)C(=O)O)OCc1ccccc1` had an IC50 in experiment [1] of 2.93 µM. In experiment [2], this molecule showed a concentration for half-maximal inhibition (IC50) of 197 µM and a pIC50 of 3.7.

Take `O=C(NCCCC[C@H](NC(=O)c1ccc(Cl)cc1Cl)C(=O)O)OCc1ccccc1`: the IC50 in experiment [1] was found to be 17.8 µM. In experiment [2], this molecule showed an IC50 of 127 µM and a pIC50 of 3.9.

Consider `O=C(NCCCC[C@H](NC(=O)c1ccc(Br)cc1)C(=O)NO)OCc1ccccc1`, for which the concentration for half-maximal inhibition (IC50) in experiment [1] amounted to 9.94 µM; in experiment [2], 112 µM. For the same molecule, the pIC50 in experiment [2] is 3.95.

For `O=C(NCCCC[C@H](NC(=O)c1cccnc1)C(=O)NO)OCc1ccccc1`, in experiment [1], the IC50 turned out to be 8 µM. Further, in experiment [2], the IC50 worked out at 94.3 µM and the pIC50 is on record as 4.03.

`O=C(NCCCC[C@H](NC(=O)c1cccnc1)C(=O)O)OCc1ccccc1`: the IC50 in experiment [1] is 3.14 µM; in experiment [2] it was 167 µM. The pIC50 in experiment [2] is 3.78.

For `O=C(NCCCC[C@H](NC(=O)c1cnccn1)C(=O)NO)OCc1ccccc1`, the figures for the IC50 in experiment [1] and in experiment [2] were 14.3 µM and 97 µM, respectively. The pIC50 in experiment [2] was 4.01.

In experiment [1], `O=C(NCCCC[C@H](NC(=O)c1ccncc1)C(=O)O)OCc1ccccc1` registered an IC50 of 8.76 µM. In experiment [2], this molecule came in with an IC50 of 292 µM and a pIC50 of 3.54.

On to `CC(C)C[C@H](NC(=O)[C@@H](O)[C@H](N)Cc1ccccc1)C(=O)O` [UBENIMEX], for which the IC50 in experiment [1] is 22 µM; in experiment [2] it was 15.5 µM.

In turn, `O=C(NCCCC[C@H](NC(=O)c1cccs1)C(=O)O)OCc1ccccc1` yielded an IC50 in experiment [1] of 12.7 µM. In experiment [2], this molecule yielded an IC50 of 1250 µM and a pIC50 of 2.9.
